The values below come from ChEMBL document CHEMBL2390866, “Novel pyrimidoazepine analogs as serotonin 5-HT(2A) and 5-HT(2C) receptor ligands for the treatment of obesity” (Eur J Med Chem, 2013).

Assay [1] concerns the target T1, 5-hydroxytryptamine receptor 2C (Homo sapiens, UniProt P28335).
T1 sequence (P28335 whole entry): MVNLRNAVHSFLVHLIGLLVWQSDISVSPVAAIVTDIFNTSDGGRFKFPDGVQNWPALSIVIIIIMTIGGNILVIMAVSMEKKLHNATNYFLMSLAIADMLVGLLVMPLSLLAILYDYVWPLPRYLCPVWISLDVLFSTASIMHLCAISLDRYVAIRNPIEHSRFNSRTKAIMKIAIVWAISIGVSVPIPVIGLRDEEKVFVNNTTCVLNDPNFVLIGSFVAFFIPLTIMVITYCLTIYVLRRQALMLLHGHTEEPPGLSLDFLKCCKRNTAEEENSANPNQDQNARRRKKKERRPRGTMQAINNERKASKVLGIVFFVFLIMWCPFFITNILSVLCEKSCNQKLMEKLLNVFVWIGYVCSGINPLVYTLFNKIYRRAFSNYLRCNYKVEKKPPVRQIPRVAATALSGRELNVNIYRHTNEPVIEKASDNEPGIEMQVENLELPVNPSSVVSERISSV
Kind of assay: Displacement of [3H]-mesulergine from human recombinant 5HT-2C receptor expressed in CHOK1 cell membranes after 30 mins. Also on record: species or system CHO-K1. In a few lines:
(§1)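 Frozen CHO-K1 membranes expressing recombinant human 5-HT2C incubated with 1 nM [3H]mesulergine in 50 mM Tris-HCl pH 7.4 containing 0.1% ascorbic acid and pargyline. Mianserin defined nonspecific binding.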
Background: Loss of bound radioactivity is the signal in a displacement assay; it reports binding, not function.

In assay [2] the target is T1, 5-hydroxytryptamine receptor 2C. Kind of assay: Agonist activity at serotonin-activated human recombinant 5HT-2C receptor expressed in HEK293 cells assessed as increase in intracellular calcium level after 5 mins measured for 1 min by fluorescence assay. Format: functional, cell-based. A general note: Calcium assays in cells follow changes in intracellular calcium, usually with a dye or a luminescent sensor.

Assay [3] concerns the target T2, 5-hydroxytryptamine receptor 2A (Homo sapiens, UniProt P28223). The experiment in a line: Displacement of [3H]-ketanserin from human recombinant 5HT-2A receptor expressed in CHOK1 cell membranes after 60 mins. On the set-up: species or system CHO-K1. Summed up: (§2)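 Buffer was 50 mM Tris-HCl pH 7.4 with 5 mM CaCl2 and 0.1% ascorbic acid. Test compound added at a range of concentrations.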

For assay [4], the system named is Mus musculus. Kind of assay: Antiobesity activity in C57BL/6 mouse assessed as inhibition of body weight gain at 50 mg/kg, ip measured after 2 to 12 hrs relative to vehicle-treated control. Format: functional. The settings on record: C57BL/6, ip, route intraperitoneal.
The test system of assay [5] is Mus musculus. Kind of assay: Antiobesity activity in C57BL/6 mouse assessed as inhibition of food intake at 50 mg/kg, ip measured after 2 to 12 hrs relative to vehicle-treated control. Format: functional. The settings on record: C57BL/6, ip, route intraperitoneal. In a few lines: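 Male mice were acclimated 1 week at 23 ± 3 °C and 50 ± 20% humidity, then fasted 24 h. They were dosed once intraperitoneally with vehicle or compound: 50 mg/kg in C57BL/6, or 12.5, 25 or 50 mg/kg in B6.V-Lep^ob/J. Food intake was measured at 2, 6 and 12 h versus vehicle control.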

The target in assay [6] is T1, 5-hydroxytryptamine receptor 2C. Kind of assay: Antagonist activity at serotonin-activated human recombinant 5HT-2C receptor expressed in HEK293 cells assessed as decrease in intracellular calcium level after 5 mins measured for 1 min by fluorescence assay. Format: functional, cell-based. The settings on record: read-out: EC50 (the source's name). Summed up: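 Intracellular calcium read on HEK293 cells stably expressing human receptor, seeded 10,000 cells/well and grown 24 h at 37 °C, 5% CO2. Cells were washed with HBSS/20 mM HEPES, then loaded 50 min with Fluo-4 NW dye in HBSS with 2.5 mM probenecid. Compound was added for 5 min at 37 °C, then serotonin; fluorescence followed 1 min. Run in duplicate or quadruplicate, repeated several times; IC50 by nonlinear regression.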

Assay [7] concerns the target T2, 5-hydroxytryptamine receptor 2A. Kind of assay: Antagonist activity at serotonin-activated human recombinant 5HT-2A receptor expressed in HEK293 cells assessed as decrease in intracellular calcium level after 5 mins measured for 1 min by fluorescence assay. Format: functional, cell-based. The settings on record: read-out: EC50 (the source's name). Summed up:
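Cells were washed with HBSS/20 mM HEPES, then loaded 50 min with Fluo-4 NW dye in HBSS with 2.5 mM probenecid. Compound was added for 5 min at 37 °C, then serotonin; fluorescence followed 1 min. Run in duplicate or quadruplicate, repeated several times; IC50 by nonlinear regression.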

The target is the same in assay [8]. The experiment in a line: Displacement of [3H]-ketanserin from human recombinant 5HT-2A receptor expressed in CHOK1 cell membranes at 10 uM after 60 mins relative to control. The settings on record: CHO-K1. Summed up: as §2
Assay [9] deals with T3, 5-hydroxytryptamine receptor 2C (Homo sapiens) (UniProt P28335).
T3 sequence (whole entry): T1 sequence (P28335 whole entry)
Kind of assay: Displacement of [3H]-mesulergine from human recombinant 5HT-2C receptor expressed in CHOK1 cell membranes at 10 uM after 30 mins relative to control. The settings on record: CHO-K1. In a few lines:
as §1

T2 sequence (P28223 whole entry): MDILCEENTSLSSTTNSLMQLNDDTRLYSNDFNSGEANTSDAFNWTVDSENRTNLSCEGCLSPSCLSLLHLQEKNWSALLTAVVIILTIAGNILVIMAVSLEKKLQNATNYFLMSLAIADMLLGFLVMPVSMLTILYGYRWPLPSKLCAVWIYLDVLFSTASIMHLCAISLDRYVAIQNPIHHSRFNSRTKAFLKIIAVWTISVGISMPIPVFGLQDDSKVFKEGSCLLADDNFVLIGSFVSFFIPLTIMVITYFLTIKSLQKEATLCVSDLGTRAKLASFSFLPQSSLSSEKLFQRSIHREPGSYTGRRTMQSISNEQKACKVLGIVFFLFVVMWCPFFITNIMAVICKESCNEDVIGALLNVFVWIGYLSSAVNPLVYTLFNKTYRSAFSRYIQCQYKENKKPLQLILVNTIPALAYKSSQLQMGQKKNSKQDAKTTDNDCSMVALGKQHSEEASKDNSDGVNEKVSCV

One may read the EC50 as the concentration that produces a half-maximal response. As to `CN1CCN(c2nc3c(c(N4CCOCC4)n2)CCNCC3)CC1`, the IC50 in [1] and in assay [3] was > 10000 nM in each case. Also, the concentration for a half-maximal effect (EC50) in assay [2] came out at 9600 nM.

The term inhibition in vivo denotes the change of the read-out against control, counted positive when it falls. For the molecule `CN1CCN(c2nc3c(c(N(C)C)n2)CCNCC3)CC1`, the results for the inhibition in vivo at 50 mg/kg in the assay on Mus musculus [4] and with Mus musculus [5] were 12.2% and 12.5%, respectively. Also, the IC50 in [1] and in assay [3] was > 10000 nM throughout. Also, the EC50 in assay [2] was found to be 1200 nM.

Regarding `Fc1ccc(Nc2nc(Cc3ccccc3)nc3c2CCNCC3)cc1`, the IC50 amounted to 8.5 nM in assay [1], 2.6 nM in assay [6] and 1.95 nM in assay [3].

Take `COc1cccc(Nc2nc(N3CCN(C)CC3)nc3c2CCNCC3)c1`: the IC50 was 2850 nM in assay [1], 2300 nM in [6] and > 10000 nM in [3].

`CN1CCN(c2nc3c(c(N4CCSCC4)n2)CCNCC3)CC1`: the inhibition in vivo at 50 mg/kg with Mus musculus [4] is -15%; in the assay with Mus musculus [5], 2.1%. Further, the IC50 in [7] is 687 nM; in assay [1] it was > 10000 nM; in assay [3], > 10000 nM. Also, the EC50 in [2] is > 10000 nM.

Consider `CN1CCN(c2nc3c(c(Nc4ccc(F)cc4)n2)CCNCC3)CC1`, for which the results for the inhibition in vivo at 50 mg/kg in the assay with Mus musculus [4] and in the assay with Mus musculus [5] were 5.61% and 11%, respectively. For the same molecule, the IC50 in assay [7] turned out to be 153 nM; in assay [1] it was 337 nM; in assay [6], 1500 nM; in [3], 215 nM.

Regarding `CNc1nc(N2CCN(C)CC2)nc2c1CCNCC2`, the IC50 is 1200 nM in assay [7], > 10000 nM in [1] and > 10000 nM in assay [3].

In the case of `CCNc1nc(N2CCN(C)CC2)nc2c1CCNCC2`, the IC50 in assay [1] and in [3] was > 10000 nM each time. Besides, the EC50 in [2] is > 10000 nM.

Regarding `c1ccc(Cc2nc3c(c(N4CCSCC4)n2)CCNCC3)cc1`, the inhibition in vivo at 50 mg/kg in the assay with Mus musculus [4] amounted to 12%; in the assay with Mus musculus [5] it was 18.4%. Moreover, the IC50 in assay [7] amounted to 96.3 nM; in assay [1] it was 333 nM; in assay [3], 1270 nM.

By inhibition is commonly meant how much of the control response was suppressed. For `Fc1ccc(Nc2nc(N3CCN(c4ccccc4)CC3)nc3[nH]ncc23)cc1`, the inhibition was 100% in assay [8] and 88% in assay [9]. For the same molecule, the IC50 in assay [1] was found to be 416 nM; in assay [3] it was 27.2 nM.

Turning to `CCN(CC)c1nc(N2CCN(C)CC2)nc2c1CCNCC2`, the inhibition in vivo at 50 mg/kg came out at 9.01% in the assay on Mus musculus [4] and 4.17% with Mus musculus [5]. Moreover, the IC50 in assay [7] was 2900 nM; in assay [1] it was > 10000 nM; in assay [3], > 10000 nM.

With `Fc1ccc(Nc2nc(NC3CCCC3)nc3[nH]ncc23)cc1`, the values for the inhibition in [8] and in assay [9] were 72% and 35%, respectively. Moreover, the IC50 was > 10000 nM in [1] and 4500 nM in assay [3].

On to `COc1cccc(Nc2nc(N3CCN(c4ccc(F)cc4)CC3)nc3[nH]ncc23)c1`, for which the values for the inhibition in assay [8] and in assay [9] were 100% and 85%, respectively. The results for the IC50 in [1] and in assay [3] were 1080 nM and 350 nM, respectively.
